These results are taken from ChEMBL document CHEMBL1165977, “Novel analogues of Istaroxime, a potent inhibitor of Na(+),K(+)-ATPase: Synthesis, structure-activity relationship and 3D-quantitative structure-activity relationship of derivatives at position 6 on the androstane scaffold” (Bioorg Med Chem, 2010).

The species named for data set [1] is Cavia porcellus. Description: Positive inotropic activity in electrically driven guinea pig atria assessed as maximal concentration required to increase in […]. Format: functional.
The test system of data set [2] is Cavia porcellus. Description: Positive inotropic activity in guinea pig atria assessed as increase in […] at 0.16 ml/min, iv. It is filed as functional.
A short description of data set [3]: Therapeutic index, ratio of lethal dose to ED80 for inotropic activity in guinea pig. Conditions: in vivo. Format: organism-based, Cavia porcellus. A digest of the protocol: (§1)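 Anesthetized guinea pigs with a jugular vein cannula and an intubated trachea for spontaneous respiration. After stabilization, drug was infused iv at 0.16 mL/min until death or for up to 90 min. Vehicle was DMSO diluted in physiological solution to 1% DMSO final. Read-out was +dP/dt_max. ED80 (dose raising +dP/dt_max by 80%) came from the dose–response, and the doses giving maximum inotropy and death were recorded, giving the lethal dose/ED80 ratio.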

Data set [4] in a line: Inhibition of dog kidney Na+K+-ATPase assessed as hydrolysis of [32P]ATP. Set-up: species or system Canis lupus familiaris. Put shortly:
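Dog kidney Na+,K+-ATPase, isolated and purified by the Jørgensen method. Enzyme activity was read as % hydrolysis of 32P-ATP with versus without test compound. IC50 was obtained by nonlinear least-squares curve fitting, as the mean of two or three experiments.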

Data set [5] concerns Cavia porcellus. Description: Positive inotropic activity in iv dosed guinea pig atria assessed as concentration required to increase in […]. Format: functional.
Data set [6] concerns Cavia porcellus. Description: Toxicity in guinea pig assessed as death at 0.16 ml/min, iv up to 90 mins. It is filed as organism-based. Particulars: in vivo, 1.5 h. Put shortly:
as §1

SMILES strings stand for the structures.

For the molecule `C[C@]12CC/C(=N\OCCN)C[C@@H]1[C@@H](CCO)C[C@@H]1[C@@H]2CC[C@]2(C)C(=O)CC[C@@H]12.Cl`, in the data set listed under Cavia porcellus [1], the Activity was 17 µM/g. The maximal response (Emax) in the data set on Cavia porcellus [2] worked out at 238%. Further, the selectivity ratio in data set [3] turned out to be 23. In data set [4], the concentration for half-maximal inhibition (IC50) is 320 nM. Also, the ED80 in the data set on Cavia porcellus [5] was 2.5 µM/g.

As for `C[C@]12CC/C(=N\OCCN)C[C@@H]1[C@@H](O[N+](=O)[O-])C[C@@H]1[C@@H]2CC[C@]2(C)C(=O)CC[C@@H]12.O=C(O)/C=C/C(=O)O`, the Activity in the data set filed under Cavia porcellus [1] was 9.8 µM/g. The Emax in the data set with Cavia porcellus [2] was 172%. Moreover, the selectivity ratio in data set [3] was determined as 8. In addition, in data set [4], the IC50 amounted to 330 nM. Also, in the data set on Cavia porcellus [5], the ED80 stood at 3.6 µM/g.

Consider `C[C@]12CC/C(=N\O[C@@H]3CCNC3)C[C@@H]1/C(=N/O)C[C@@H]1[C@@H]2CC[C@]2(C)C(=O)CC[C@@H]12.Cl`, for which the figures for the Activity in the data set listed under Cavia porcellus [1] and in the data set with Cavia porcellus [6] were 4.3 µM/g and “Non-toxic”, respectively. In the data set with Cavia porcellus [2], the maximal effect (Emax) was found to be 144%. In data set [4], the IC50 stood at 16 nM. Further, the ED80 in the data set with Cavia porcellus [5] was determined as 1.5 µM/g.

As for `C[C@]12CC/C(=N\O[C@@H]3CCNC3)C[C@@H]1[C@@H](CCO)C[C@@H]1[C@@H]2CC[C@]2(C)C(=O)CC[C@@H]12.Cl`, the Activity in the data set filed under Cavia porcellus [1] was 5.1 µM/g; in the data set with Cavia porcellus [6], “Non-toxic”. For the same molecule, in the data set on Cavia porcellus [2], the Emax is 183%. The IC50 in data set [4] came to 58 nM. Also, in the data set on Cavia porcellus [5], the ED80 was determined as 1.9 µM/g.

`C[C@]12CC/C(=N\O[C@@H]3CCNC3)C[C@@H]1[C@@H](C(N)=O)C[C@@H]1[C@@H]2CC[C@]2(C)C(=O)CC[C@@H]12.Cl`: the Activity in the data set listed under Cavia porcellus [1] is 8.8 µM/g; with Cavia porcellus [6] it was “Non-toxic”. Moreover, the Emax in the data set with Cavia porcellus [2] came to 109%. The IC50 in data set [4] was 140 nM. In addition, the ED80 in the data set with Cavia porcellus [5] was 2.2 µM/g.

For `CNCCCO/N=C1\CC[C@@]2(C)[C@H](C1)[C@@H](CO)C[C@@H]1[C@@H]2CC[C@]2(C)C(=O)CC[C@@H]12.Cl`, the Activity in the data set filed under Cavia porcellus [1] came to 9 µM/g. Also, the maximum response (Emax) with Cavia porcellus [2] came out at 263%. Moreover, the selectivity ratio in data set [3] turned out to be 28. For the same molecule, in data set [4], the IC50 is 690 nM. The ED80 in the data set on Cavia porcellus [5] was determined as 1.5 µM/g.

Take `CNCCCO/N=C1\CC[C@@]2(C)[C@H](C1)[C@@H](C)C[C@@H]1[C@@H]2CC[C@]2(C)C(=O)CC[C@@H]12.Cl`: the Activity was 18 µM/g in the data set listed under Cavia porcellus [1] and “Non-toxic” with Cavia porcellus [6]. The maximal response (Emax) in the data set with Cavia porcellus [2] came out at 213%. Further, the IC50 in data set [4] worked out at 910 nM. Besides, in the data set on Cavia porcellus [5], the ED80 was determined as 8.1 µM/g.

With `CO[C@H]1C[C@@H]2[C@H](CC[C@]3(C)C(=O)CC[C@@H]23)[C@@]2(C)CC/C(=N\OCCN)C[C@H]12.Cl`, in the data set filed under Cavia porcellus [1], the Activity was found to be 18 µM/g. The Emax in the data set with Cavia porcellus [2] was determined as 167%. In addition, the selectivity ratio in data set [3] is 9. For the same molecule, in data set [4], the IC50 stood at 710 nM. Also, the ED80 in the data set with Cavia porcellus [5] stood at 4.3 µM/g.

With `CNCCCO/N=C1\CC[C@@]2(C)[C@H](C1)[C@@H](NC=O)C[C@@H]1[C@@H]2CC[C@]2(C)C(=O)CC[C@@H]12.Cl`, the Activity in the data set filed under Cavia porcellus [1] amounted to 2.8 µM/g. Besides, in the data set with Cavia porcellus [2], the Emax amounted to 177%. Besides, the selectivity ratio in data set [3] came out at 47. The IC50 in data set [4] worked out at 1100 nM. Also, the ED80 in the data set with Cavia porcellus [5] is 0.93 µM/g.

For the molecule `COC(=O)[C@H]1C[C@@H]2[C@H](CC[C@]3(C)C(=O)CC[C@@H]23)[C@@]2(C)CC/C(=N\O[C@@H]3CCNC3)C[C@H]12.Cl`, the values for the Activity in the data set listed under Cavia porcellus [1] and with Cavia porcellus [6] were 23 µM/g and “Non-toxic”, respectively. The Emax with Cavia porcellus [2] is 164%. For the same molecule, the half-inhibitory concentration (IC50) in data set [4] was 160 nM. Further, the ED80 in the data set on Cavia porcellus [5] was found to be 11 µM/g.

Turning to `C[C@]12CC/C(=N\OCCN)C[C@@H]1/C(=N/O)C[C@@H]1[C@@H]2CC[C@]2(C)C(=O)CC[C@@H]12.Cl`, in the data set listed under Cavia porcellus [1], the Activity stood at 4.3 µM/g. Besides, the maximal response (Emax) in the data set with Cavia porcellus [2] is 180%. Besides, the selectivity ratio in data set [3] is 11. Besides, the IC50 in data set [4] came to 24 nM. Further, in the data set on Cavia porcellus [5], the ED80 was found to be 0.84 µM/g.

For `COC[C@H]1C[C@@H]2[C@H](CC[C@]3(C)C(=O)CC[C@@H]23)[C@@]2(C)CC/C(=N\O[C@@H]3CCNC3)C[C@H]12.O=C(O)/C=C/C(=O)O`, the results for the Activity in the data set listed under Cavia porcellus [1] and in the data set with Cavia porcellus [6] were 12 µM/g and “Non-toxic”, respectively. Also, in the data set on Cavia porcellus [2], the maximal effect (Emax) was found to be 201%. Also, the IC50 in data set [4] is 320 nM. Further, in the data set with Cavia porcellus [5], the ED80 came out at 6.8 µM/g.

With `CNCCCO/N=C1\CC[C@@]2(C)[C@H](C1)/C(=N/O)C[C@@H]1[C@@H]2CC[C@]2(C)C(=O)CC[C@@H]12.Cl`, the Activity in the data set filed under Cavia porcellus [1] is 15 µM/g; in the data set on Cavia porcellus [6], “Non-toxic”. Also, the Emax in the data set on Cavia porcellus [2] came out at 158%. The IC50 in data set [4] worked out at 200 nM. Also, in the data set on Cavia porcellus [5], the ED80 was found to be 7.1 µM/g.

Take `C[C@]12CC/C(=N\OCCN)C[C@@H]1[C@@H](NC=O)C[C@@H]1[C@@H]2CC[C@]2(C)C(=O)CC[C@@H]12.O=C(O)/C=C/C(=O)O`: the Activity in the data set filed under Cavia porcellus [1] turned out to be 27 µM/g. Besides, in the data set on Cavia porcellus [2], the Emax was found to be 174%. The selectivity ratio in data set [3] is 33. In data set [4], the 50% inhibitory concentration (IC50) was determined as 160 nM. Besides, the ED80 in the data set with Cavia porcellus [5] is 2 µM/g.

Regarding `C[C@]12CC/C(=N\O[C@@H]3CCNC3)C[C@@H]1[C@@H](NC=O)C[C@@H]1[C@@H]2CC[C@]2(C)C(=O)CC[C@@H]12.Cl`, the Activity in the data set filed under Cavia porcellus [1] was 6 µM/g. The Emax with Cavia porcellus [2] is 142%. Besides, the selectivity ratio in data set [3] turned out to be 11. For the same molecule, in data set [4], the half-inhibitory concentration (IC50) is 41 nM. Further, the ED80 in the data set with Cavia porcellus [5] amounted to 1.6 µM/g.

Consider `C[C@H]1O[C@@H](O[C@H]2[C@@H](O)C[C@H](O[C@H]3[C@@H](O)C[C@H](O[C@H]4CC[C@@]5(C)[C@H](CC[C@@H]6[C@@H]5C[C@@H](O)[C@]5(C)[C@@H](C7=CC(=O)OC7)CC[C@]65O)C4)O[C@@H]3C)O[C@@H]2C)C[C@H](O)[C@@H]1O` [DIGOXIN], for which the Activity is 0.97 µM/g in the data set listed under Cavia porcellus [1] and “Toxic” in the data set on Cavia porcellus [6]. In addition, in data set [3], the selectivity ratio was 3.2. The IC50 in data set [4] came out at 310 nM. Moreover, the ED80 with Cavia porcellus [5] worked out at 0.41 µM/g.
